The text below walks through data of ChEMBL document CHEMBL2384910, “Lead optimization of 5-amino-6-(2,2-dimethyl-5-oxo-4-phenylpiperazin-1-yl)-4-hydroxyhexanamides to reduce a cardiac safety issue: discovery of DS-8108b, an orally active renin inhibitor” (Bioorg Med Chem, 2013).

The target of one data set is T1, Renin (Homo sapiens, UniProt P00797).
T1 sequence (P00797 whole entry): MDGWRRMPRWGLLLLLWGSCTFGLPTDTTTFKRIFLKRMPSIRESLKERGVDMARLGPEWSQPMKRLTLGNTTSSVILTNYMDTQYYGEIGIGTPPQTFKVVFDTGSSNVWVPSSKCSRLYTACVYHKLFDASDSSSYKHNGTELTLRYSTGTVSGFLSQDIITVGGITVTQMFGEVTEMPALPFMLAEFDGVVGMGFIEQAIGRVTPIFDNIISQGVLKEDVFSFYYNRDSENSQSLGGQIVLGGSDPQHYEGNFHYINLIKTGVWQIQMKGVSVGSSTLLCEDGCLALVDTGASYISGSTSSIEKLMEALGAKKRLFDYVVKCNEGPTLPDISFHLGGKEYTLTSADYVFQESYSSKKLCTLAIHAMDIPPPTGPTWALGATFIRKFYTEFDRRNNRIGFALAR
In words: Inhibition of human recombinant renin using Arg-Glu(EDANS)-Ile-His-Pro-Phe-His-Leu-Val-Ile-His-Thr-Lys (DABCYL)-Arg as substrate incubated for 10 mins prior to substrate addition measured after 90 mins by fluorescence assay. In outline: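 Trypsin-activated recombinant human renin in 50 mM Tris-HCl pH 7.9, 100 mM NaCl, preincubated with compound 10 min at room temperature; FRET substrate Arg-Glu(EDANS)…Lys(DABCYL)-Arg added, 90 min at 37 °C.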

In the next data set the test system is Oryctolagus cuniculus. In words: Cardiotoxicity in anesthetized New Zealand White rabbit assessed as change in QTc interval at 1 mg/kg/min, iv after 10 mins relative to baseline. In kind it is toxicity, organism-based. On the set-up: route intravenous. Conditions: in vivo; call rule not given here. In a few lines:
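Female NZW rabbits anesthetized with ketamine 35 mg/kg ip plus xylazine 5 mg/kg ip, tracheotomized, ventilated with room air. ECG and systemic pressure monitored; HR, PR, QRS, QT, QTc quantified. After stabilization, continuous iv infusion 1 mg/kg/min for 1 h; values at 10 min as % change from baseline.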

In data set [1] the target is Voltage-gated inwardly rectifying potassium channel KCNH2 (Homo sapiens, UniProt Q12809). In words: Inhibition of human ERG channel expressed in CHOK1 cells at 100 uM after 5 mins by patch clamp technique. In kind it is cell-based. Conditions: cho-k1, 5 min. In a few lines:
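CHO-K1 cells stably expressing hERG; automated patch clamp. Holding −80 mV, step to +50 mV for 2 s, then −40 mV for 2 s; tail peak current measured. Compound incubated 5 min.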
For orientation: Patch clamp records ionic current or voltage across a cell membrane.

The next data set relates to Cynomolgus monkey. In words: Cardiotoxicity in conscious cynomolgus monkey assessed as change in heart rate at 1000 mg/kg, po after 4 hrs relative to baseline. Conditions: in vivo.

Chain of Voltage-gated inwardly rectifying potassium channel KCNH2 (Q12809 whole entry): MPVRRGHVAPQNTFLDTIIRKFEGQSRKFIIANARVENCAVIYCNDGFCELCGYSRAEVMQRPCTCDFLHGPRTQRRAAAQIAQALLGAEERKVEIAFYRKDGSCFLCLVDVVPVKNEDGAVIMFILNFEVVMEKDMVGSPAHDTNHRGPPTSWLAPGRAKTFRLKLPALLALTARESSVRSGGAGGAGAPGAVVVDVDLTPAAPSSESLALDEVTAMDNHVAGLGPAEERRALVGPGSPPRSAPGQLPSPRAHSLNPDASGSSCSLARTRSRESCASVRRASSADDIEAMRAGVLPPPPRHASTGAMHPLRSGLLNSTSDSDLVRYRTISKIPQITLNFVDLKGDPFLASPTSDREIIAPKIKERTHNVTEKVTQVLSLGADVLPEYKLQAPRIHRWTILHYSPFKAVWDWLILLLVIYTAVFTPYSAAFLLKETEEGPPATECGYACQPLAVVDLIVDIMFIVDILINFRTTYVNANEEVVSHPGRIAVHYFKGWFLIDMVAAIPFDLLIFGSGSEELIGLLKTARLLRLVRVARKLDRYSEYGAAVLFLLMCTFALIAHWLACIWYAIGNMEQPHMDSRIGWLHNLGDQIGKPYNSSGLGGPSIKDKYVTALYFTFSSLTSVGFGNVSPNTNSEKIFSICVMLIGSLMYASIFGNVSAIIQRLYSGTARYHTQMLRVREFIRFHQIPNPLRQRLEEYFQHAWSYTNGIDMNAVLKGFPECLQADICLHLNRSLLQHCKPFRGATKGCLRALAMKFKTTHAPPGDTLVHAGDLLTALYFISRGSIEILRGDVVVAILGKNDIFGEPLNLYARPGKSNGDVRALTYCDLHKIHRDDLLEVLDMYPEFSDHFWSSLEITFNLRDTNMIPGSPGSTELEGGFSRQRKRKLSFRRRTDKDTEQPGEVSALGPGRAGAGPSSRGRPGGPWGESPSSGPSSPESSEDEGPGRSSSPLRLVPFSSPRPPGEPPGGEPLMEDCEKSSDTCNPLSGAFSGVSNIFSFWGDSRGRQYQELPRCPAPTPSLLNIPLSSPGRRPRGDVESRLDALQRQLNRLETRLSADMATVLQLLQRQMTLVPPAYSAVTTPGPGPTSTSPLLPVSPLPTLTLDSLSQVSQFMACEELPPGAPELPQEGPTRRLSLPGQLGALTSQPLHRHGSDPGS

The term IC50 denotes the concentration that inhibits the measured activity by half. For `CC[C@H](C[C@H](O)[C@@H](N)CN1CC(=O)N(c2ccccc2Cl)CC1(C)C)C(=O)N[C@H]1C2CC3CC1C[C@](O)(C3)C2.O=C(O)/C=C/C(=O)O`, the IC50 on Renin worked out at 0.9 nM. Further, the Activity with Oryctolagus cuniculus is 2.7%; in the data set on Cynomolgus monkey, -4.2%. In addition, the “inhibition (INH)” value in data set [1] was “Not Active”.
